ChEMBL document CHEMBL1140108, “In vivo positron emission tomography (PET) imaging with an alphavbeta6 specific peptide radiolabeled using 18F-"click" chemistry: evaluation and comparison with the corresponding 4-[18F]fluorobenzoyl- and 2-[18F]fluoropropionyl-peptides” (J Med Chem, 2008)

Key:
Settings in all cases: in vivo
[1] = Biodistribution in gall bladder of athymic nu/nu mouse bearing human alphavbeta6 expressing DX3purobeta6 cells at 15 to 30 uCi, iv after 1 hr; type: ADME, organism-based
How it was run: (§1)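 Male athymic nu/nu mice carried s.c. xenografts on opposite shoulder flanks: 3 × 10^6 DX3puro or DX3puroβ6 cells in serum-free DMEM, integrin expression checked by flow cytometry beforehand, used 2-5 weeks later. [18F]-peptide (approx. 15-30 μCi) in isotonic solution given i.v. via tail-vein catheter under 3% isoflurane. 1 h conscious uptake, then sacrificed and dissected (n = 3 per tracer). Organs γ-counted, decay-corrected, reported as % ID/g.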

Liver = assay: Biodistribution in liver of athymic nu/nu mouse bearing human alphavbeta6 expressing DX3purobeta6 cells at 15 to 30 uCi, iv after 1 hr; type: ADME, organism-based; how it was run: as §1
Pancreas = assay: Biodistribution in pancreas of athymic nu/nu mouse bearing human alphavbeta6 expressing DX3purobeta6 cells at 15 to 30 uCi, iv after 1 hr; type: ADME, organism-based; how it was run: as §1
Bone = assay: Biodistribution in bone of athymic nu/nu mouse bearing human alphavbeta6 expressing DX3purobeta6 cells at 15 to 30 uCi, iv after 1 hr; type: ADME, organism-based, Bone element; how it was run: as §1
[2] = Biodistribution in urine of athymic nu/nu mouse bearing human alphavbeta6 expressing DX3purobeta6 cells at 15 to 30 uCi, iv after 1 hr; type: ADME, organism-based; how it was run: as §1
Urinary bladder = assay: Biodistribution in bladder of athymic nu/nu mouse bearing human alphavbeta6 expressing DX3purobeta6 cells at 15 to 30 uCi, iv after 1 hr; type: ADME, organism-based; how it was run: as §1
Kidney = assay: Biodistribution in kidney of athymic nu/nu mouse bearing human alphavbeta6 expressing DX3purobeta6 cells at 15 to 30 uCi, iv after 1 hr; type: ADME, organism-based; how it was run: as §1
[3] = Biodistribution in human alphavbeta6 expressing DX3purobeta6 cells bearing athymic nu/nu mouse at 15 to 30 uCi, iv after 1 hr; type: ADME, organism-based; how it was run: as §1
Stomach = assay: Biodistribution in stomach of athymic nu/nu mouse bearing human alphavbeta6 expressing DX3purobeta6 cells at 15 to 30 uCi, iv after 1 hr; type: ADME, organism-based; how it was run: as §1
[4] = Biodistribution ratio of human alphavbeta6 expressing DX3purobeta6 cells to human alphavbeta6 deficient DX3puro cells bearing athymic nu/nu mouse at 15 to 30 uCi, iv after 1 hr; type: ADME, organism-based
How it was run: (§2)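 Tumour ratios were taken from 1 h biodistribution in male nu/nu mice bearing DX3puro and DX3puroβ6 s.c. shoulder xenografts (3 × 10^6 cells). Dosing was approx. 15-30 μCi [18F]-peptide i.v. by tail-vein catheter under isoflurane, with conscious uptake. Tissues were γ-counted as decay-corrected % ID/g (n = 3 per tracer), and the ratio was formed from these values.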

Heart = assay: Biodistribution in heart of athymic nu/nu mouse bearing human alphavbeta6 expressing DX3purobeta6 cells at 15 to 30 uCi, iv after 1 hr; type: ADME, organism-based; how it was run: as §1
Spleen = assay: Biodistribution in spleen of athymic nu/nu mouse bearing human alphavbeta6 expressing DX3purobeta6 cells at 15 to 30 uCi, iv after 1 hr; type: ADME, organism-based; how it was run: as §1
Lung = assay: Biodistribution in lung of athymic nu/nu mouse bearing human alphavbeta6 expressing DX3purobeta6 cells at 15 to 30 uCi, iv after 1 hr; type: ADME, organism-based; how it was run: as §1
Blood = assay: Biodistribution in blood of athymic nu/nu mouse bearing human alphavbeta6 expressing DX3purobeta6 cells at 15 to 30 uCi, iv after 1 hr; type: ADME, organism-based; how it was run: as §1
Muscle tissue = assay: Biodistribution in muscle of athymic nu/nu mouse bearing human alphavbeta6 expressing DX3purobeta6 cells at 15 to 30 uCi, iv after 1 hr; type: ADME, organism-based; how it was run: as §1
[5] = Biodistribution ratio of human alphavbeta6 expressing DX3purobeta6 cells bearing athymic nu/nu mouse to blood of athymic nu/nu mouse bearing human alphavbeta6 expressing DX3purobeta6 cells at 15 to 30 uCi, iv after 1 hr; type: ADME, organism-based; how it was run: as §2
[6] = Biodistribution in human alphavbeta6 deficient DX3puro cells bearing athymic nu/nu mouse at 15 to 30 uCi, iv after 1 hr; type: ADME, organism-based; how it was run: as §1
Brain = assay: Biodistribution in brain of athymic nu/nu mouse bearing human alphavbeta6 expressing DX3purobeta6 cells at 15 to 30 uCi, iv after 1 hr; type: ADME, organism-based; how it was run: as §1

Structure (SMILES) | Drug uptake [1] [% ID/g] | Drug uptake (Liver) [% ID/g] | Drug uptake (Pancreas) [% ID/g] | Drug uptake (Bone) [% ID/g] | Drug uptake [2] [% ID/g] | Drug uptake (Urinary bladder) [% ID/g] | Drug uptake (Kidney) [% ID/g] | Drug uptake [3] [% ID/g] | Drug uptake (Stomach) [% ID/g] | Ratio [4] | Drug uptake (Heart) [% ID/g] | Drug uptake (Spleen) [% ID/g] | Drug uptake (Lung) [% ID/g] | Drug uptake (Blood) [% ID/g] | Drug uptake (Muscle tissue) [% ID/g] | Ratio [5] | Drug uptake [6] [% ID/g] | Drug uptake (Brain) [% ID/g]
CC(C)C[C@H](NC(=O)[C@H](CC(=O)O)NC(=O)CNC(=O)[C@H](CCCNC(=N)N)NC(=O)[C@H](CC(C)C)NC(=O)[C@H](CC(N)=O)NC(=O)[C@@H]1CCCN1C(=O)[C@@H](NC(=O)[C@H](C)NC(=O)[C@H](CC(N)=O)NC(=O)CCn1cc(CCC[18F])nn1)C(C)C)C(=O)N[C@@H](CCC(N)=O)C(=O)N[C@H](C(=O)N[C@@H](CC(C)C)C(=O)N[C@@H](C)C(=O)N[C@@H](CCC(N)=O)C(=O)N[C@@H](CCCCN)C(=O)N[C@H](C(=O)N[C@@H](C)C(=O)N[C@@H](CCCNC(=N)N)C(=O)N[C@H](C(N)=O)[C@@H](C)O)C(C)C)C(C)C | 4.72 | 1.12 | 0.3 | 0.39 | 501 | 6.24 | 9.5 | 1.01 | 0.97 | 3.3 | 0.47 | 0.13 | 1.83 | 0.43 | 1.01 | 2.3 | 0.31 | 0.05
CC(C)C[C@H](NC(=O)[C@H](CC(=O)O)NC(=O)CNC(=O)[C@H](CCCNC(=N)N)NC(=O)[C@H](CC(C)C)NC(=O)[C@H](CC(N)=O)NC(=O)[C@@H]1CCCN1C(=O)[C@@H](NC(=O)[C@H](C)NC(=O)[C@H](CC(N)=O)NC(=O)C(C)[18F])C(C)C)C(=O)N[C@@H](CCC(N)=O)C(=O)N[C@H](C(=O)N[C@@H](CC(C)C)C(=O)N[C@@H](C)C(=O)N[C@@H](CCC(N)=O)C(=O)N[C@@H](CCCCN)C(=O)N[C@H](C(=O)N[C@@H](C)C(=O)N[C@@H](CCCNC(=N)N)C(=O)N[C@H](C(N)=O)[C@@H](C)O)C(C)C)C(C)C (stereo partly drawn) | 2.13 | 0.51 | 0.39 | 0.38 | 311 | 5.3 | 4.87 | 1.18 | 3.61 | 1.9 | 0.62 | 0.32 | 2.06 | 0.64 | 0.82 | 1.8 | 0.61 | 0.28
CC(C)C[C@H](NC(=O)[C@H](CC(=O)O)NC(=O)CNC(=O)[C@H](CCCNC(=N)N)NC(=O)[C@H](CC(C)C)NC(=O)[C@H](CC(N)=O)NC(=O)[C@@H]1CCCN1C(=O)[C@@H](NC(=O)[C@H](C)NC(=O)[C@H](CC(N)=O)NC(=O)c1ccc([18F])cc1)C(C)C)C(=O)N[C@@H](CCC(N)=O)C(=O)N[C@H](C(=O)N[C@@H](CC(C)C)C(=O)N[C@@H](C)C(=O)N[C@@H](CCC(N)=O)C(=O)N[C@@H](CCCCN)C(=O)N[C@H](C(=O)N[C@@H](C)C(=O)N[C@@H](CCCNC(=N)N)C(=O)N[C@H](C(N)=O)[C@@H](C)O)C(C)C)C(C)C [[18F]-FBA-A20FMDV2] | 15.05 | 0.63 | 0.23 | 0.29 |  | 8.25 | 3.56 | 0.66 | 1.33 | 3.1 | 0.31 | 0.07 | 1.39 | 0.27 | 0.56 | 2.5 | 0.21 | 0.02
